From ChEMBL document CHEMBL3400034, “Design, synthesis and biological evaluation of di-substituted noscapine analogs as potent and microtubule-targeted anticancer agents” (Bioorg Med Chem Lett, 2015) come the findings set out here.

The structures appear in SMILES notation. pIC50: −log10 of the molar value. Activity calls are given as the source filed them. No cut-off for these calls is given here.

The target in test [1] is T1, Tubulin (Bos taurus) (UniProt Q6B856+Q862L2+Q862F3). Briefly: (§1) Binding affinity to bovine brain tubulin assessed as reduction in tubulin intrinsic tryptophan fluorescence intensity incubated for 45 mins by spectrophotometry based fluorescence titration assay. The essentials: (§2)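 Tubulin binding measured as quenching of intrinsic tryptophan fluorescence across increasing compound concentrations. KD derived from double reciprocal plots. Mean ± S.D. of three independent experiments, each performed in triplicate.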

For test [2], the target named is Tubulin (Bos taurus, UniProt Q6B856+Q862L2+Q862F3). The test is described as §1. The essentials: as §2
Test [3] concerns MDA-MB-231. Briefly: Induction of apoptosis in human MDA-MB-231 cells assessed as reduction in survivin protein expression at 25 uM after 24 hrs by immunoblot method. It counts as functional, cell-based. The gist of the method: (§3)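 Lysates from treated and control cells run on immunoblots. Probed for survivin and cleaved PARP, with β-actin as loading control.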
The subject of test [4] is MDA-MB-231. The test is described as follows: Induction of apoptosis in human MDA-MB-231 cells assessed as accumulation at subG1 phase at 25 uM after 12 to 48 hrs by propidium iodide staining based FACS method. It counts as functional, cell-based. The gist of the method: (§4)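 MDA-MB-231 cells treated for 0–48 h, with samples at several time points. Concentration was 10 µM for some analogs and 25 µM for others. DNA stained with propidium iodide and analysed by flow cytometry. 2N DNA scored as G1, 4N as G2/M, below 2N as sub-G1 (apoptotic index).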

The nature of test [5]: Cytotoxicity activity against human PC3 cells after 48 hrs by MTT assay. The settings on record: PC-3, 48 h. It counts as functional, cell-based. The essentials: (§5)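 Cells exposed for 48 h to increasing gradient concentrations. Proliferation read by MTT assay as percentage cell survival. IC50 is the drug concentration giving 50% inhibition of proliferation.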
For test [6], the system named is MDA-MB-231. The test is described as follows: Induction of apoptosis in human MDA-MB-231 cells assessed as increase in cleaved PARP protein level at 25 uM after 24 hrs by immunoblot method. It counts as functional, cell-based. The essentials: as §3
Test [7] deals with MDA-MB-231. The test is described as follows: Induction of apoptosis in human MDA-MB-231 cells assessed as increase in caspase-3/7 activity by measuring Z-DEVD-aminoluciferin cleavage at 25 uM after 24 hrs by luminescence plate reader based method. The class given is functional, cell-based. The essentials:
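Lysates from treated and control cells assayed for caspase-3/7 activity. Read-out was luminescence from cleavage of Z-DEVD-aminoluciferin, expressed relative to control.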

In test [8] the test system is MDA-MB-231. Briefly: Induction of cell death in human MDA-MB-231 cells at 25 uM after 48 hrs by propidium iodide staining based FACS method. It counts as functional. The essentials: as §4
Test [9] deals with T1, Tubulin (Bos taurus). The test is described as follows: Inhibition of bovine brain tubulin polymerization incubated for 10 to 30 mins by spectrophotometry based light scattering assay. The gist of the method:
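Polymerisation of 12 µM tubulin followed by turbidity (light scattering) at 350 nm. Compound range 0–25 µM, over 30 min. Reported as relative absorbance.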

Test [10] has as its system MDA-MB-231. The test is described as follows: Cytotoxicity activity against human MDA-MB-231 cells after 48 hrs by MTT assay. It counts as functional, cell-based. As to conditions: MDA-MB-231, 48 h. The gist of the method: as §5
Test [11] concerns MDA-MB-231. Briefly: Induction of cell cycle arrest in human MDA-MB-231 cells assessed as accumulation at G2/M phase at 25 uM after 12 to 48 hrs by propidium iodide staining based FACS method. The class given is functional. The essentials: as §4
The subject of test [12] is MDA-MB-231. Briefly: Induction of cell death in human MDA-MB-231 cells at 10 uM after 48 hrs by propidium iodide staining based FACS method. It counts as functional. The essentials:
as §4

In test [13] the test system is MDA-MB-231. The test is described as follows: Induction of apoptosis in human MDA-MB-231 cells assessed as increase in cleaved PARP protein level at 10 uM after 24 hrs by immunoblot method. The class given is functional, cell-based. The gist of the method: (§6)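 Protein lysates from treated and control MDA-MB-231 cells analysed by immunoblot, probed for survivin and cleaved PARP, with β-actin as loading control.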

In test [14] the test system is MDA-MB-231. The test is described as follows: Induction of apoptosis in human MDA-MB-231 cells assessed as reduction in survivin protein expression at 10 uM after 24 hrs by immunoblot method. The class given is functional, cell-based. The gist of the method: as §6
Test [15] deals with MDA-MB-231. The test is described as follows: Induction of cell cycle arrest in human MDA-MB-231 cells assessed as accumulation at G2/M phase at 10 uM after 12 to 48 hrs by propidium iodide staining based FACS method. It counts as functional. The gist of the method: (§7)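 MDA-MB-231 cells treated for 0–48 h (compounds at 10 µM or 25 µM depending on analog); DNA stained with propidium iodide and cell cycle profiles read by flow cytometry; G2/M (4N DNA) and sub-G1 (apoptotic index) populations quantified at each time point.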

In test [16] the test system is MDA-MB-231. The test is described as follows: Induction of apoptosis in human MDA-MB-231 cells assessed as accumulation at subG1 phase at 10 uM after 12 to 48 hrs by propidium iodide staining based FACS method. The class given is functional, cell-based. The essentials: as §7
Test [17] has as its system MDA-MB-231. Briefly: Induction of apoptosis in human MDA-MB-231 cells assessed as increase in caspase-3/7 activity by measuring Z-DEVD-aminoluciferin cleavage at 10 uM after 24 hrs by luminescence plate reader based method. The class given is functional, cell-based. The gist of the method: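 Lysates from treated and control MDA-MB-231 cells assayed for caspase-3/7 activity by luminescence from cleavage of Z-DEVD-aminoluciferin substrate; activity expressed relative to untreated control.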

Test [18] has as its target T1, Tubulin (Bos taurus). The test is described as follows: Inhibition of bovine brain tubulin polymerization at 25 uM incubated for 10 to 30 mins by spectrophotometry based light scattering assay. The essentials: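 Assembly of 12 µM tubulin followed by turbidity (light scattering) at 350 nm over 30 min with compound at 0–25 µM; relative absorbance compared with control.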

On to `COc1ccc2c(c1OC(=O)NCc1ccccc1)C(=O)O[C@@H]2[C@H]1c2c(c(Br)c3c(c2OC)OCO3)CCN1C`, for which the Activity result in test [1] was “Dose-dependent effect”; in [8] it was 80%; in [11] it was 15%. The Kd in [2] was found to be 21 µM. The result in [3], in test [4], in [6] and in test [7] was Active. Further, the pIC50 in [5] is 4.31; in [10] it was 4.70. For the same molecule, the inhibition entry in test [9] is “Dose-dependent effect”.
In the case of `CCNC(=O)Oc1c(OC)ccc2c1C(=O)O[C@@H]2[C@H]1c2c(c(Br)c3c(c2OC)OCO3)CCN1C`, the Activity entry in [1] was “Dose-dependent effect”; in test [8], 80%; in test [11] it was 15%. Moreover, in [2], the Kd was found to be 26 µM. The outcome in [3], in test [4], in test [6] and in [7] was Active. The negative-log IC50 (pIC50) is 4.66 in test [5] and 5.41 in test [10]. Moreover, the inhibition result in [9] is “Dose-dependent effect”.
Turning to `COc1ccc2c(c1OC(C)=O)C(=O)O[C@@H]2[C@H]1c2c(c(Br)c3c(c2OC)OCO3)CCN1C`, the Activity entry in test [1] was “Dose-dependent effect”; in test [12], 80%; in test [15] it was 15%. For the same molecule, the Kd in [2] came to 44 µM. The result in [13], in test [16] and in [17] was Active. The result in test [14] was inactive. The results for the pIC50 in test [5] and in [10] were 4.31 and 5.60, respectively. In addition, the inhibition result in test [9] was “Dose-dependent effect”.
Regarding `COc1ccc2c(c1O)C(=O)O[C@@H]2[C@H]1c2c(c(Br)c3c(c2OC)OCO3)CCN1C`, the Activity entry is “Dose-dependent effect” in [1] and 15% in [15]. Besides, the Kd in [2] came to 55 µM. The outcome in test [13], in test [16] and in test [17] was Active. Also, the result in [14] was inactive. For the same molecule, the pIC50 in [5] is 5.25; in [10], 5.66. For the same molecule, the inhibition entry in test [9] was “Dose-dependent effect”. Also, the inhibition entry in test [18] was “Active”.
